Source: PubChem BioAssay
Only some compounds are listed: those with a hit (about 2.7% of all), similar ones and a draw of the others.
RAM network inh: yeast RAM network inhibition | 1.8% of 190,000 active | S. cerevisiae dse1pr::URA3 reporter, 5-FOA growth OD615, 2 d; analog-sensitive cbk1-as2 kinase mutant strain | inhibition, % at 50 µM;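 active = inhibition above a set limit, 3 SD over mean compound inhibition, cut at about 8.4% in these data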;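 note: 0% = DMSO-only wells with no growth and 100% = 10 µM 1-NA-PP1 full growth; inhibition rescues growth on 5-FOA so higher OD means more RAM inhibition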
Yeast lifespan up: yeast lifespan extension; inhibition of the nicotinamide effect, % at 10 µM; S. cerevisiae growth with nicotinamide, OD615; deaD strain in restrictive glucose medium; 0.68% of 130,000 active; AID 775;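 active = inhibition above a set limit, placed 3 SD over the median of all compounds, cut at about 26% in these data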;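 note: 0% = nicotinamide-treated wells and 100% = cells grown without nicotinamide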
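Assay system: engineered S. cerevisiae DeaD replicative-lifespan strain, galactose-grown log-phase cells; medium: restrictive CSMM-D dextrose medium; also added: nicotinamide, 1.5 mM, co-present with compound; schedule: 48 h compound exposure at 30 °C, humidified; detection: absorbance at 615 nm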
BB579 growth dn: chemicals that inhibit yeast BB579 growth in restrictive medium (lifespan-shortening candidates). AID 804. inhibition, % at 10 µM. S. cerevisiae BB579 growth, OD615, 48 h. 0.51% of 140,000 active;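 active = inhibition above a set limit, 3 SD over the mean compound inhibition, cut at about 44% in these data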
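System: DeaD yeast strain BB579; buffer or medium: CSMM-D dextrose restrictive medium; technique: OD at 615 nm; schedule: 4 h cell preincubation, 48 h compound exposure, 30 °C humidified; doses: single 10 µM dose; controls: amphotericin B 10 µg/mL, positive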
sdo1 growth: compounds rescuing growth of sdo1-depleted yeast, bone marrow failure model; S. cerevisiae sdo1-depleted JHY4D growth rescue, OD600 30 h; active compounds read high; pdr5 snq2 efflux-pump mutant strain; z-score at 10 µM; AID 817; 0.21% of 140,000 active;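 active = z-score above 3 at both the 24 hr and the 30 hr optical density reads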;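 note: z-score against mean and SD of all compound wells on the same plate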
RAM 5-FOA: RAM network inhibitors in efflux-deficient yeast; shares compounds with RAM network inh; S. cerevisiae efflux-deficient reporter strain, 5-FOA growth OD615, 2 days; max inhibition, %; 1,200 tested, under 10 active; AID 1305; call rule not given here;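 note: plate controls were vehicle for no effect and reference inhibitor for full effect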
An asterisk follows results filed as active; · = not tested or not shown; [ ] = dose if it differs, or a comment.

SMILES	RAM network inh	Yeast lifespan up	BB579 growth dn	sdo1 growth	RAM 5-FOA
O=C(/C=C/c1ccc(-c2ccccc2[N+](=O)[O-])o1)c1ccccc1	16*	-6	-33	-0.86	4
CCOC(=O)CCCSc1nc(-c2ccc3c(c2)OCO3)cc(C(F)(F)F)c1C#N	14*	5	-45	-0.28	2
CC(=O)NC(c1ccccc1)c1cc([N+](=O)[O-])c2cccnc2c1O (stereo not drawn)	2	·	·	·	·
CC1CCN(C(=O)CN(c2ccc(Cl)c(C(F)(F)F)c2)S(C)(=O)=O)CC1	2	0	4	0.09	·
COc1ccc(/C=N/Nc2nnc(Cc3ccc(OC)c(OC)c3)c(=O)[nH]2)cc1	4	2	-26	0.47	·
CCCCNC(=S)N(C)/N=C/c1ccc(OCC(=O)Nc2ccc(OC)cc2)c(OC)c1	15*	-1	-20	-0.09	3
COCCOC(=O)c1c(C)oc2ccc(OC(=O)COc3c(F)c(F)c(F)c(F)c3F)cc12	16*	-6	10	-0.21	2
Cc1ccc(CNC(=O)c2oc3ccc(S(=O)(=O)N4CCC5(CC4)OCCO5)cc3c2C)cc1	5	-4	-58	0.08	·
O=C(Cn1c(=O)oc2cc(S(=O)(=O)N3CCc4ccccc43)ccc21)NC1CCCC1	3	-11	-48	-0.08	·
Cc1ccc(N2CCN(C(=O)c3cc(C(=O)c4ccccc4C)c[nH]3)CC2)c(C)c1	24*	·	·	·	2
Cc1ccc(NC(=O)c2oc3ccc(S(=O)(=O)N4CCC5(CC4)OCCO5)cc3c2C)cc1C	12*	14	-45	-1.1	1
CON/C=C(\C=Nc1ccc(Cl)cc1Cl)c1ncc(C(F)(F)F)cc1Cl	13*	-4	-64	-0.67	3
CNc1oc(Cc2cccc3ccccc23)nc1C#N	1	-9	-50	-1.4	·
Cc1ccc(N2CCN(S(=O)(=O)N3CCCCC3)CC2)cc1Cl	0	0	-17	0.29	·
CC1=NN(c2ccccc2)C(=O)/C1=C\C=C1/N(C)c2ccccc2C1(C)C	-1	-8	10	-2.1	·
COc1ccc(/C=N/Nc2ncc(Br)cn2)c(OC)c1	0	·	·	·	·
O=C(COC(=O)c1ccccc1-c1nc2ccccc2s1)Nc1ccccc1C(F)(F)F	15*	9	-9	-1.1	2
CC1(C)CNC(=O)CC(C)(C)N1	2	·	·	·	·
CCCCSc1nnc([C@H](CC(C)C)NC(=O)OC(C)(C)C)o1	16*	-11	12	-0.19	2
Cc1ccc(N(CCCCN2C(=O)c3ccccc3C2=O)C(=O)c2cccs2)cc1	12*	1	-55	-1.7	3
Cc1cccc(C(=O)NCc2nnc3c4ccccc4c(-c4ccccc4)nn23)c1	12*	1	-27	-0.28	4
O=C(/C=C/c1cccc([N+](=O)[O-])c1)NCCSCc1ccc(Cl)cc1Cl	12*	3	-45	-0.86	3
CCCCN(CCCC)c1nc2ccccc2nc1C(C#N)C(=O)NCCCOC (stereo not drawn)	15*	1	-38	-0.92	5
O=C(COC(=O)c1cc(-c2ccccc2)nc2ccccc12)NCC1CCCO1 (stereo not drawn)	1	·	·	·	·
COc1ccc2c(c1)C(=O)/C(=C/C=C/c1ccccc1)CC2	15*	·	-62	-0.78	4
SMILES	RAM network inh	Yeast lifespan up	BB579 growth dn	sdo1 growth	RAM 5-FOA
CCc1ccc(OCC(=O)N2c3ccccc3CCc3ccccc32)cc1	18*	8	-44	-0.33	6
CC(=O)/C(=C/c1ccc(N(C)C)cc1)C(=O)c1ccccc1	6	3	-51	-1	·
O=C(NCCSCc1ccccc1)c1ccc(C2SCC(=O)N2Cc2ccccc2)cc1 (stereo not drawn)	12*	-9	-25	-1.4	3
CCCCc1ccc(NC(=S)NCc2cccc(OC)c2)cc1	2	·	·	·	·
COC(=O)c1sc2ccccc2c1NC(=O)c1ccc(S(=O)(=O)N2CCCCC2C)cc1 (stereo not drawn)	4	16	-55	-0.4	·
COc1cccc(S(=O)(=O)Nc2ccc(C(=O)N3CCCCCC3)cc2)c1	1	·	·	·	·
COc1ccc(/C=C/C(=O)c2ccc(O)cc2)cc1COc1ccc(F)cc1	6	-2	-34	-1	·
CCOC(=O)c1sc2nc(C)nc(SCC(=O)NC(C)CCc3ccccc3)c2c1C (stereo not drawn)	3	-3	-19	-0.02	·
O=C(OCc1ccccc1)c1cccc(-c2nnc(-c3ccccc3)o2)c1	12*	1	-22	0.09	2
COc1ccc(/C=C/C(=O)c2ccccc2)cc1COc1ccc(F)cc1	19*	-11	-52	-0.37	6
Cc1[nH]c2ccccc2c1/C=C(\C#N)C(=O)NC(C)c1ccccc1 (stereo not drawn)	2	-33	3	-1.1	·
COc1ccc(/C=C/C(=O)N2CCN(S(=O)(=O)c3ccccc3)CC2)cc1OC	0	·	·	·	·
Cc1nc(N)sc1C(=O)N/N=C/c1c[nH]c2ccccc12	1	-28	12	0.27	·
O=C(CCN1C(=O)S/C(=C\c2ccccc2)C1=O)Nc1ccc(S(=O)(=O)Nc2nccs2)cc1	3	-9	-15	-0.14	·
N#C/C(=C\c1ccc(-c2ccc(C(=O)O)cc2)o1)C(=O)NCC1CCCO1 (stereo not drawn)	2	0	-33	0.04	·
CCCCc1ccc(-c2csc(/C(C#N)=C/c3ccc(C)o3)n2)cc1	13*	5	-21	0.15	8
O=C(/C=C/c1ccc2c(c1)OCO2)NCCSCc1ccc(Cl)cc1Cl	12*	-9	-27	-0.84	3
O=C(c1ccccc1)c1ccc(OC(=O)N2CCOCC2)cc1	0	-17	-6	0.74	·
Cc1ccccc1Oc1ccc(-c2nc(N)nc(N)n2)cc1	12*	-31	2	-1.5	2
CCOC(=O)Cc1csc(NC(=O)NC2(C(F)(F)F)Oc3ccccc3O2)n1	14*	-2	-29	0.26	1
Cc1ccc(C2(CCNS(=O)(=O)c3ccc(C)cc3)CCOC(C(C)C)C2)cc1 (stereo not drawn)	15*	2	-25	-0.6	5
CCc1cc2c(=O)c(-c3nc4ccccc4n3C)c(C(C)C)oc2c(CN2CCN(C)CC2)c1O	0	-4	-20	-0.44	·
Cc1ccc(OCc2nnc(SCC(=O)Nc3ccc4c(c3)OCCO4)n2Cc2ccco2)cc1	12*	-5	-35	-1.8	1
CCOC(=O)c1c(-c2ccc(OC)cc2)csc1NC(=O)CSc1ccccc1	15*	-2	-26	0.1	3
c1ccc2cc(Sc3ncnc4c3oc3ccccc34)ccc2c1	13*	-18	-29	0.81	4
O=C(O)CCCC(=O)Nc1ccc(Br)cc1C(=O)O	1	-4	-20	0.81	·
NC(=O)c1ccsc1NC(=O)COC(=O)c1ccccc1NCc1ccco1	7	-3	-55	-0.68	·
O=C(O)CCCCn1c(SCc2ccccc2Cl)nc2ccsc2c1=O	17*	·	·	·	1
O=C(c1cc(COc2ccc(F)cc2Cl)on1)N1CCCC(c2ccccc2)C1 (stereo not drawn)	13*	·	·	·	4
COC(=O)CSc1cc(C)nc(SC)n1	0	-5	-24	1.6	·
